In ChEMBL document CHEMBL1275303, “Synthesis and antimicrobial activity of 2-substituted [4-(1,3,4-oxadiazol-2-yl methyl)] phthalazin-1(2H)-one derivatives” (2010):

Tests used:
Aspergillus flavus [1] = assay: Antimicrobial activity against Aspergillus flavus at 100 ug/mL after 72 hrs by well plate method; assay type: functional; conditions: read-out: IZ
Salmonella typhi [2] = assay: Antimicrobial activity against Salmonella typhi at 50 ug/mL after 24 hrs by well plate method; assay type: functional, Salmonella enterica subsp. enterica serovar Typhi; conditions: Salmonella enterica, read-out: IZ
Outline: (§1)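 Agar well diffusion in nutrient agar: about 1 cm³ of a 24 h broth culture placed in a sterile dish, molten agar at 45 °C poured over it and allowed to set. 6 mm holes cut with a sterile cork borer and filled with compound solution in DMSO. Incubated 24 h at 37 °C; inhibition zone diameter read in mm. Run in duplicate, standard deviation calculated.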

Bacillus subtilis [3] = assay: Antimicrobial activity against Bacillus subtilis at 50 ug/mL after 24 hrs by well plate method; assay type: functional; conditions: read-out: IZ
Outline: (§2)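 Agar well diffusion in nutrient agar. About 1 cm³ of a 24 h broth culture was placed in sterile dishes, and molten agar at 45 °C was poured over it and set. 6 mm wells were bored and filled with compound in DMSO (100 or 50). Plates were incubated 24 h at 37 °C, and the inhibition zone was read in mm. Duplicate runs, with standard deviation; amoxicillin as reference.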

Bacillus subtilis [4] = assay: Antimicrobial activity against Bacillus subtilis at 100 ug/mL after 24 hrs by well plate method; assay type: functional; conditions: read-out: IZ; outline: as §2
Candida albicans [5] = assay: Antimicrobial activity against Candida albicans at 50 ug/mL after 72 hrs by well plate method; assay type: functional; conditions: read-out: IZ
Outline: (§3)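 Antifungal well-plate assay on Sabouraud dextrose agar using a 72 h old broth culture of the fungal strain. Wells were filled with compound dissolved in DMSO (100 or 50), and the zone of inhibition around each well was measured. […] served as reference.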

Nannizzia gypsea [6] = assay: Antimicrobial activity against Microsporum gypseum at 50 ug/mL after 72 hrs by well plate method; assay type: functional; conditions: read-out: IZ; outline: as §3
Candida albicans [7] = assay: Antimicrobial activity against Candida albicans at 100 ug/mL after 72 hrs by well plate method; assay type: functional; conditions: read-out: IZ; outline: as §3
Aspergillus flavus [8] = assay: Antimicrobial activity against Aspergillus flavus at 50 ug/mL after 72 hrs by well plate method; assay type: functional; conditions: read-out: IZ
[9] = system: Chrysosporium keratinophilum; assay: Antimicrobial activity against Chrysosporium keratinophilum at 50 ug/mL after 72 hrs by well plate method; assay type: functional; conditions: read-out: IZ; outline: as §3
Nannizzia gypsea [10] = assay: Antimicrobial activity against Microsporum gypseum at 100 ug/mL after 72 hrs by well plate method; assay type: functional; conditions: read-out: IZ; outline: as §3
Salmonella typhi [11] = assay: Antimicrobial activity against Salmonella typhi at 100 ug/mL after 24 hrs by well plate method; assay type: functional, Salmonella enterica subsp. enterica serovar Typhi; conditions: Salmonella enterica, read-out: IZ; outline: as §1
Staphylococcus aureus [12] = assay: Antimicrobial activity against Staphylococcus aureus at 50 ug/mL after 24 hrs by well plate method; assay type: functional; conditions: read-out: IZ; outline: as §2
Escherichia coli [13] = assay: Antimicrobial activity against Escherichia coli at 100 ug/mL after 24 hrs by well plate method; assay type: functional; conditions: read-out: IZ; outline: as §2
Escherichia coli [14] = assay: Antimicrobial activity against Escherichia coli at 50 ug/mL after 24 hrs by well plate method; assay type: functional; conditions: read-out: IZ; outline: as §2
Staphylococcus aureus [15] = assay: Antimicrobial activity against Staphylococcus aureus at 100 ug/mL after 24 hrs by well plate method; assay type: functional; conditions: read-out: IZ; outline: as §2
[16] = system: Chrysosporium keratinophilum; assay: Antimicrobial activity against Chrysosporium keratinophilum at 100 ug/mL after 72 hrs by well plate method; assay type: functional; conditions: read-out: IZ; outline: as §3

Row | Compound | zone of inhibition at 100 µg/mL (Aspergillus flavus [1]) [mm] | zone of inhibition at 50 µg/mL (Salmonella typhi [2]) [mm] | zone of inhibition at 50 µg/mL (Bacillus subtilis [3]) [mm] | zone of inhibition at 100 µg/mL (Bacillus subtilis [4]) [mm] | zone of inhibition at 50 µg/mL (Candida albicans [5]) [mm] | zone of inhibition at 50 µg/mL (Nannizzia gypsea [6]) [mm] | zone of inhibition at 100 µg/mL (Candida albicans [7]) [mm] | zone of inhibition at 50 µg/mL (Aspergillus flavus [8]) [mm] | zone of inhibition at 50 µg/mL [9] [mm] | zone of inhibition at 100 µg/mL (Nannizzia gypsea [10]) [mm] | zone of inhibition at 100 µg/mL (Salmonella typhi [11]) [mm] | zone of inhibition at 50 µg/mL (Staphylococcus aureus [12]) [mm] | zone of inhibition at 100 µg/mL (Escherichia coli [13]) [mm] | zone of inhibition at 50 µg/mL (Escherichia coli [14]) [mm] | zone of inhibition at 100 µg/mL (Staphylococcus aureus [15]) [mm] | zone of inhibition at 100 µg/mL [16] [mm]
1 | O=c1c2ccccc2c(Cc2nnc(-c3ccc(F)cc3)o2)nn1CCN1CCOCC1 | 4 | 3.5 | 3 | 6 | 2.5 | 4 | 5.5 | 2 | 2.5 | 7.5 | 5 | 0 | 2 | 0 | 1 | 5.5
2 | Cc1ccccc1-c1nnc(Cc2nn(Cc3ccc(Cl)nc3)c(=O)c3ccccc23)o1 | 4 | 1 | 0 | 2.5 | 0 | 1 | 3 | 1 | 0 | 3 | 3 | 4.5 | 7 | 4.5 | 6.5 | 1.5
3 | O=c1c2ccccc2c(Cc2nnc(-c3ccc(F)cc3)o2)nn1Cc1cnc(Cl)s1 | 5 | 5 | 2 | 4.5 | 2.5 | 4 | 5.5 | 2 | 0 | 8.5 | 9 | 5 | 9 | 5 | 9 | 2.5
4 | Cc1nnc(Cc2nn(Cc3ccc(Cl)nc3)c(=O)c3ccccc23)o1 | 5 | 1 | 0 | 0 | 1 | 0 | 3.5 | 1 | 0 | 2 | 2.5 | 0 | 3.5 | 1.5 | 1.5 | 0
5 | O=c1c2ccccc2c(Cc2nnc(-c3ccc(Cl)nc3)o2)nn1Cc1ccc(Cl)nc1 | 6.5 | 2.5 | 5.5 | 8 | 8.5 | 4 | 11.5 | 3.5 | 4.5 | 7 | 6.5 | 7.5 | 12.5 | 7.5 | 10.5 | 6.5
6 | O=c1c2ccccc2c(Cc2nnc(C3CC3)o2)nn1CCN1CCOCC1 | 5 | 2.5 | 3.5 | 5.5 | 2.5 | 3.5 | 4.5 | 2.5 | 0.5 | 6 | 6.5 | 0 | 5 | 1.5 | 1.5 | 2.5
7 | O=c1c2ccccc2c(Cc2nnc(-c3ccc(F)cc3)o2)nn1Cc1ccc(Cl)nc1 | 4 | 3 | 3 | 5 | 2.5 | 4 | 4.5 | 2 | 0 | 6.5 | 7.5 | 4 | 10 | 8 | 6 | 1.5
8 | Cc1ccccc1-c1nnc(Cc2nn(CCN3CCOCC3)c(=O)c3ccccc23)o1 | 3 | 2.5 | 2.5 | 4.5 | 0 | 1 | 1.5 | 1.5 | 0 | 2 | 5 | 1.5 | 5.5 | 2.5 | 3.5 | 2.5
9 | Cc1nnc(Cc2nn(CCN3CCOCC3)c(=O)c3ccccc23)o1 | 3.5 | 1.5 | 0 | 1 | 1 | 0 | 2.5 | 1 | 0 | 3.5 | 4.5 | 0 | 2.5 | 0 | 3.5 | 0
10 | O=c1c2ccccc2c(Cc2nnc(C(F)(F)F)o2)nn1Cc1ccc(Cl)nc1 | 2.5 | 4 | 0 | 2 | 1.5 | 3 | 4.5 | 0 | 1 | 5 | 7 | 3.5 | 8 | 6 | 6 | 4.5
11 | Cc1ccccc1-c1nnc(Cc2nn(Cc3cnc(Cl)s3)c(=O)c3ccccc23)o1 | 2 | 3 | 2 | 5 | 0 | 1 | 3.5 | 1 | 0 | 3 | 5 | 0 | 6 | 6 | 2 | 3.5
12 | O=c1c2ccccc2c(Cc2nnc(-c3ccc(Cl)cc3)o2)nn1Cc1cnc(Cl)s1 | 5 | 5 | 3 | 5.5 | 3 | 1 | 6.5 | 2.5 | 2 | 4 | 9.5 | 7 | 9 | 5 | 10 | 4.5
13 | O=c1c2ccccc2c(Cc2nnc(-c3ccc(Cl)nc3)o2)nn1Cc1cnc(Cl)s1 | 8 | 3 | 4 | 6 | 9.5 | 4 | 10.5 | 4 | 5.5 | 7.5 | 5 | 4 | 12 | 8 | 7 | 8.5
